We go through 20 compounds from article PMC2762272 (Bioorganic & medicinal chemistry, 2009).

Test [1] has as its system human T-lymphocyte Molt4/C8 cells. Kind of test: Cell growth inhibitory activity, Molt/4. The format is cell-based. To be noted: Molt4/C8, 48 h, read-out: IC50 Molt4/C8.
Test [2] relates to murine leukemia (L1210) cells. In words: Cell growth inhibitory activity, L1210. To be noted: Mus musculus, L1210, 48 h, read-out: IC50 L1210. Format: cell-based. An outline of the steps: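 Murine leukemia cells at 300,000-500,000 cells/mL were mixed 1:1 with dilutions of test compound and incubated at 37 °C for two days. Cell number was counted with a Coulter counter. IC50 is the concentration inhibiting proliferation by 50%, taken from dose–response curves as mean ± SE of at least three independent experiments.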

Test [3] deals with L1210, FM3A, Molt/4, CEM and HeLa cells. Kind of test: Cell growth inhibitory activity, panel of cell lines. The format is cell-based, murine and human. To be noted: for IC50: read-out: IC50 values, range over the cell lines. An outline of the steps:
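Murine L1210 leukemia and FM3A mammary carcinoma cells, and human Molt 4, CEM (T-lymphocyte) and HeLa (cervix carcinoma) cells. Cells were suspended at 300,000–500,000 cells/mL and mixed 1:1 with serial dilutions of test compound. Incubated 2 days at 37 °C, then cell number counted with a Coulter counter. IC50 (50% inhibition of proliferation) was taken from dose–response curves as mean ± SE of ≥3 independent experiments.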

The subject of test [4] is murine mammary carcinoma (FM3A) cells. Kind of test: Cell growth inhibitory activity, FM3A. Format: cell-based. To be noted: Mus musculus, 48 h, read-out: IC50 FM3A/0.
Test [5] relates to K562 (human chronic myelogenous leukemia) cells. Kind of test: Flow cytometric analysis of cell cycle distribution. Format: cell-based. To be noted: 24 h, compound at concentration inhibiting 100% cell growth. In general terms: A flow cytometer gives signals particle by particle.
In test [6] the test system is human cervix carcinoma (HeLa) cells. In words: Cell growth inhibitory activity, HeLa. Format: cell-based.
The test system of test [7] is K562 (human chronic myelogenous leukemia) cells. Kind of test: Concentration inhibiting 100% cell growth of K562 cells. Format: cell-based.
The subject of the next test is bovine brain tubulin. Kind of test: Inhibition of tubulin polymerization. Format: biochemical.

SMILES strings stand for the structures. A value given as a limit tells only on which side of the number the result lay.

As to `COc1ccc2cc(C(=S)c3cc(OC)c(OC)c(OC)c3)oc2c1` [Compound 4y, (6-methoxybenzofuran-2-yl)(3,4,5-trimethoxyphenyl)methanethione], the IC50 in test [1] amounted to 100 ± 10 nM.

As for `COc1cc(C(=O)c2cc3cc(O)ccc3o2)cc(OC)c1OC` [Compound 4l, (5-Hydroxybenzofuran-2-yl)(3,4,5-trimethoxyphenyl)-methanone], the IC50 in test [1] was greater than 10000 nM.

For `COc1cc(C(=O)c2cc3cc(Br)ccc3o2)cc(OC)c1OC` [Compound 4h, (5-Bromobenzofuran-2-yl)(3,4,5-trimethoxyphenyl)methanone], the IC50 in test [1] is greater than 10000 nM.

Take `COc1ccc(/C=C\c2cc(OC)c(OC)c(OC)c2)cc1O` [CA4, combretastatin A-4]: the IC50 in test [2] is 2.8 ± 1.1 nM.

Take `COc1ccc2c(N)c(C(=O)c3cc(OC)c(OC)c(OC)c3)oc2c1` [Compound 3a]: the IC50 in test [3] is 87 to 430 nM; in test [2], 430 ± 40 nM; in test [4] it was 280 ± 160 nM.

For the compound `COc1ccc2c(N(C)C)c(C(=O)c3cc(OC)c(OC)c(OC)c3)oc2c1` [Compound 3b], the IC50 in test [3] is 48 to 78 nM; in test [2], 65 ± 5 nM; in test [4] it was 59 ± 5 nM.

`COc1ccc2cc(C(=O)c3cc(OC)c(OC)c(OC)c3)oc2c1` [Compound 4d, (6-Methoxybenzofuran-2-yl)(3,4,5-trimethoxyphenyl)methanone]: the IC50 in test [3] was 59 to 110 nM.

As to `COc1ccc2c3c(oc2c1)C(=O)c1cc(OC)c(OC)c(OC)c1-3` [Compound 4ac, 3,8,9,10-tetramethoxy-6H-benzo[b]indeno[1,2-d]furan-6-one], the “antiproliferative activity (in words)” value in test [3] (five cell lines) was “completely inactive”. Besides, the IC50 in test [1] was greater than 10000 nM.

Regarding `COc1cc(C(=O)c2cc3c(OC)cccc3o2)cc(OC)c1OC` [Compound 4b, (4-Methoxybenzofuran-2-yl)(3,4,5-trimethoxyphenyl)methanone], the “sub-G0–G1 peak (apoptotic peak, A)” value in test [5] was 20–44%.

For `COc1cc(C(=O)c2cc3cc(Cl)ccc3o2)cc(OC)c1OC` [Compound 4g, (5-Chlorobenzofuran-2-yl)(3,4,5-trimethoxyphenyl)methanone], the IC50 in test [1] is greater than 10000 nM.

On to `CCOc1ccc2c(C)c(C(=O)c3cc(OC)c(OC)c(OC)c3)oc2c1` [Compound 4t, (6-Ethoxy-3-methylbenzofuran-2-yl)(3,4,5-trimethoxyphenyl)methanone], for which the “fold increase of activity relative to 4r” value came to 10 fold in test [3] (L1210, FM3A, Molt/4 and CEM cells); 2 fold in test [6]. The IC50 in test [3] was in the range of 1.2 to 6.3 nM.

As to `COc1cc(C(=O)c2oc3ccc(O)cc3c2C)cc(OC)c1OC` [Compound 4w, (5-Hydroxy-3-methylbenzofuran-2-yl)(3,4,5-trimethoxyphenyl)methanone], the “sub-G0–G1 peak (apoptotic peak, A)” value in test [5] is given as 20–44%.

For the compound `COc1cc(C(=O)c2oc3cccc(OC)c3c2C)cc(OC)c1OC` [Compound 4p, (4-Methoxy-3-methylbenzofuran-2-yl)(3,4,5-trimethoxyphenyl)methanone], in test [5], the “effect on cell cycle distribution” value was “accumulate in late S phase” and the “sub-G0–G1 peak (apoptotic peak, A)” value was 20–44%.

For `COc1cc(C(=O)c2cc3cc(OC)c(OC)c(OC)c3o2)cc(OC)c1OC` [Compound 4k, (5,6,7-Trimethoxybenzofuran-2-yl)(3,4,5-trimethoxyphenyl)methanone], the IC50 in test [1] was greater than 10000 nM.

Turning to `COc1ccc2cc(C(OC)c3cc(OC)c(OC)c(OC)c3)oc2c1` (stereo not shown) [Compound 4aa, 6-methoxy-2-(methoxy(3,4,5-trimethoxyphenyl)methyl)benzofuran], the IC50 in test [1] is greater than 10000 nM.

Take `COc1cc(C(=O)c2cc3cccc(O)c3o2)cc(OC)c1OC` [Compound 4n, (7-Hydroxybenzofuran-2-yl)(3,4,5-trimethoxyphenyl)-methanone]: the IC50 in test [1] is greater than 10000 nM.

For `COc1cc(C(=O)c2oc3cc(F)ccc3c2C)cc(OC)c1OC` [Compound 4u, (6-Fluoro-3-methylbenzofuran-2-yl)(3,4,5-trimethoxyphenyl)methanone], in test [5], the “effect on cell cycle distribution” value is “accumulate in late S phase” and the “sub-G0–G1 peak (apoptotic peak, A)” value is on record as 20–44%. Moreover, the “concentration able to inhibit 100% cell growth after 24 h” value in test [7] is 1.62 µM. The “antitubulin polymerization activity (in words)” value in the test on bovine brain tubulin is recorded as “weak antitubulin polymerization activity”.

For `COc1ccc2c(C)c(C(=O)c3cc(OC)c(OC)c(OC)c3)oc2c1` [Compound 4r, (6-Methoxy-3-methylbenzofuran-2-yl)(3,4,5-trimethoxyphenyl)methanone], the IC50 in test [3] is 3 to 27 nM.

With `COc1cc(C(=O)c2cc3ccc(OC)c(O)c3o2)cc(OC)c1OC` [Compound 4i, (7-Hydroxy-6-methoxybenzofuran-2-yl)(3,4,5-trimethoxyphenyl)methanone], the IC50 in test [1] is greater than 10000 nM.

Consider `COc1cc(C(=O)c2cc3ccc(O)cc3o2)cc(OC)c1OC` [Compound 4m, (6-Hydroxybenzofuran-2-yl)(3,4,5-trimethoxyphenyl)-methanone], for which the IC50 in test [1] is greater than 10000 nM.
